This passage reports inhibition and IC50 results from ChEMBL document CHEMBL1125041, “New inhibitors of renin that contain novel phosphostatine Leu-Val replacements” (J Med Chem, 1990).

One assay has as its target T1, Renin (Homo sapiens) (UniProt P00797).
T1 sequence (whole entry): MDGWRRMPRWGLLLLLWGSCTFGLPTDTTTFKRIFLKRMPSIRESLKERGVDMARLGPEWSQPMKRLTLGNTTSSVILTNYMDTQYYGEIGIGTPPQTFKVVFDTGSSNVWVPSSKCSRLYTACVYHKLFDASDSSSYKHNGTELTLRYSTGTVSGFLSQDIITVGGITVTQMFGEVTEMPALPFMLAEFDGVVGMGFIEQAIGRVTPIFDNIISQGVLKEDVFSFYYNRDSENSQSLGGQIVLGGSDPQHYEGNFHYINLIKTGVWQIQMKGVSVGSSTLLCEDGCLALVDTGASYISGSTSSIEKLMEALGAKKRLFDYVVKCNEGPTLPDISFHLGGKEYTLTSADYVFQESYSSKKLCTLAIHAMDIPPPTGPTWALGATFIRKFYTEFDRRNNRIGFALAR
Briefly: The compound was tested in vitro for inhibition of purified human renal renin at pH 6 and a concentration of 10e-6 M. Put shortly: (§1)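 Purified human renal renin enzyme assay at pH 6.0, following a previously described method. IC50 values were determined. Where IC50 exceeded 10^-6 M, no IC50 was determined and percent inhibition was reported at the stated concentration.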

The target in assay [1] is Pepsin A (Sus scrofa) (UniProt P00791). Briefly: In vitro inhibitory activity against porcine pepsin was determined at 10e-5 M.
Chain of Pepsin A (Sus scrofa) (P00791 60-385 limits assumed): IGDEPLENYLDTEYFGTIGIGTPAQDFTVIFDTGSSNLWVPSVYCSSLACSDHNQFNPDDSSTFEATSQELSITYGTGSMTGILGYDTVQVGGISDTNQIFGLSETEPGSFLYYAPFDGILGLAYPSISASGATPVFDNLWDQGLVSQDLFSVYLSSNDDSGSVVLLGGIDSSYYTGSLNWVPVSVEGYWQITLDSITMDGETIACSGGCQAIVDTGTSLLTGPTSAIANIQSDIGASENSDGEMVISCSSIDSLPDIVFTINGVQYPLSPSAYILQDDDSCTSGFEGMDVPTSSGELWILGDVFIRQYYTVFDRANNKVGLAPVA
For assay [2], the target named is T2, Cathepsin D (Bos taurus) (UniProt P80209).
T2 sequence (whole entry): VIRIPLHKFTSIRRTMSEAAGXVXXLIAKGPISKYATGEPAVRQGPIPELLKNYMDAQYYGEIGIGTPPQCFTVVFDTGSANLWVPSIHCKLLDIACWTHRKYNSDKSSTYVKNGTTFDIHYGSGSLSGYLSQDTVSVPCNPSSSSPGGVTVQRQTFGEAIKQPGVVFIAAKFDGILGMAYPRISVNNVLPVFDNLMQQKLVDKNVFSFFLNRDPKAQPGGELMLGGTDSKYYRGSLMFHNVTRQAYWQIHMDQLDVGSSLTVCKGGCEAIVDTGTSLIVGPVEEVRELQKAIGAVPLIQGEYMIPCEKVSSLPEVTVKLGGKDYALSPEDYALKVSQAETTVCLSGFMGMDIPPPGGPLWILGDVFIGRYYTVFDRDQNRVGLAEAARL
Briefly: Tested for inhibition of Cathepsin D from bovine was determined at 10e-5 M.

The target in the next assay is T3, Renin (Homo sapiens, UniProt P00797).
T3 sequence (P00797 whole entry): T1 sequence (whole entry)
Briefly: Inhibition of purified human renal renin at pH 6. Put shortly: as §1

Assay [3] has as its target T2, Cathepsin D (Bos taurus). The experiment in a line: Tested for inhibition of Cathepsin D from bovine at a concentration of 10e-5 M.
Assay [4] deals with Pepsin A (Sus scrofa) (UniProt P00791). Briefly: Inhibitory activity against Porcine pepsin at a concentration of 10e-5 M.

The structures appear in SMILES notation.

A word on the inhibition: it is how much of the control response was suppressed. Read a low inhibition as little suppression. `CC(C)(C)OC(=O)N[C@@H](Cc1ccccc1)C(=O)N[C@@H](Cc1c[nH]cn1)C(=O)N[C@@H](CC1CCCCC1)[C@@H](O)CP(C)(C)=O` (stereo in doubt; 24): the inhibition against Renin (Homo sapiens) worked out at 49%. By IC50 is commonly meant the point on the concentration scale where inhibition reaches its midpoint. In the case of `COP(=O)(C[C@H](O)[C@H](CC1CCCCC1)NC(=O)[C@H](Cc1c[nH]cn1)NC(=O)[C@H](Cc1ccccc1)NC(=O)CC(C)(C)C)OC`, the inhibition was determined as 3% at Pepsin A (Sus scrofa) [1] and 6% against Cathepsin D (Bos taurus) [2]. The molecule further registered an IC50 at Renin of 47 nM. On the same counts, the results for `CCOC(=O)N[C@@H](Cc1ccccc1)C(=O)N[C@@H](Cc1c[nH]cn1)C(=O)N[C@@H](CC1CCCCC1)[C@@H](O)CP(=O)(OC)OC` are 4%, 0% and 50 nM.

For the molecule `COP(=O)(C[C@H](O)[C@H](CC1CCCCC1)NC(=O)[C@H](CC(C)C)NC(=O)[C@H](Cc1ccccc1)NC(=O)OC(C)(C)C)OC`, the inhibition at Pepsin A (Sus scrofa) [1] turned out to be 21%; against Cathepsin D (Bos taurus) [2] it was 86%. At Renin, this molecule had an IC50 of 20 nM. On Renin (Homo sapiens), `CC(C)(C)OC(=O)N[C@@H](Cc1ccccc1)C(=O)N[C@@H](Cc1c[nH]cn1)C(=O)N[C@@H](CC1CCCCC1)[C@@H](O)CP(C)(C)=O` (stereo in doubt; 23) returned an inhibition of 24%.

`COP(=O)(CC(O)[C@H](Cc1ccccc1)NC(=O)[C@H](C)NC(=O)C(Cc1ccccc1)NC(=O)OC(C)(C)C)OC` (stereo partly specified) yielded an IC50 against Renin of 15000 nM. With `CCOP(=O)(C[C@H](O)[C@H](CC1CCCCC1)NC(=O)[C@H](Cc1c[nH]cn1)NC(=O)[C@H](Cc1ccccc1)NC(=O)OC(C)(C)C)OCC`, the inhibition on Cathepsin D (Bos taurus) [3] and against Pepsin A (Sus scrofa) [4] was 0% each time. Besides, inhibition at Renin was half-maximal at 72 nM (IC50).

For the molecule `COP(=O)(O)C[C@H](O)[C@H](CC1CCCCC1)NC(=O)[C@H](CC(C)C)NC(=O)[C@H](Cc1ccccc1)NC(=O)OC(C)(C)C`, the IC50 at Renin was found to be 350 nM.

As for `COP(=O)(C[C@@H](O)[C@H](CC1CCCCC1)NC(=O)[C@H](Cc1c[nH]cn1)NC(=O)[C@H](Cc1ccccc1)NC(=O)OC(C)(C)C)OC`, on Renin, the IC50 was 90 nM. Still for that read-out and setting: under `COP(=O)(C[C@H](O)[C@H](CC(C)C)NC(=O)[C@H](Cc1c[nH]cn1)NC(=O)[C@H](Cc1ccccc1)NC(=O)OC(C)(C)C)OC` stands 5100 nM; under `COP(=O)(C[C@H](O)[C@H](Cc1ccccc1)NC(=O)[C@H](Cc1c[nH]cn1)NC(=O)[C@H](Cc1ccccc1)NC(=O)OC(C)(C)C)OC`, 1500 nM; under `COP(=O)(C[C@H](O)[C@H](CC1CCCCC1)NC(=O)[C@H](Cc1c[nH]cn1)NC(=O)[C@H](Cc1ccccc1)NC(=O)OC(C)(C)C)OC`, 39 nM. The same measure, in the same setting: under `CCCCOP(=O)(C[C@H](O)[C@H](CC1CCCCC1)NC(=O)[C@H](Cc1c[nH]cn1)NC(=O)[C@H](Cc1ccccc1)NC(=O)OC(C)(C)C)OCCCC` stands 400 nM; under `COP(=O)(C[C@@H](O)[C@H](Cc1ccccc1)NC(=O)[C@H](Cc1c[nH]cn1)NC(=O)[C@H](Cc1ccccc1)NC(=O)OC(C)(C)C)OC`, 4000 nM. The molecule `CC(C)OP(=O)(C[C@H](O)[C@H](CC1CCCCC1)NC(=O)[C@H](Cc1c[nH]cn1)NC(=O)[C@H](Cc1ccccc1)NC(=O)OC(C)(C)C)OC(C)C` had an IC50 against Renin of 1500 nM.

In the case of `CC(C)(C)OC(=O)N[C@@H](Cc1ccccc1)C(=O)N[C@@H](Cc1c[nH]cn1)C(=O)N[C@@H](CC1CCCCC1)[C@@H](O)CP1(=O)OCCCO1`, the values for the inhibition against Pepsin A (Sus scrofa) [1] and on Cathepsin D (Bos taurus) [2] were 2% and 0%, respectively. The IC50 at Renin turned out to be 80 nM.
